Results: article PMC2818876 (Journal of the American Chemical Society, 2010)

Assays:
SK-Mel-2 cells = assay: Cellular uptake and distribution by confocal Raman microscopy of live cells; assay type: cell-based, Human; settings: data not shown
[1] = Circular dichroism spectroscopy, secondary structure in water/TFE solutions; assay type: physicochemical; settings: 40 μM peptide, 25 °C, CDPro (average of CONTINLL, SELCON3, CDSSTR)
Summary of the method: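 Stock 20 mM in water (pH 7), stored at 4°C for ≤10 days and quantified by A280 (ε280 = 11,000 M−1.cm−1). CD recorded in a 1 mm quartz cell over 180–250 nm at 100 nm/min with 1 s response, 40 μM peptide, 25 °C. Eight scans averaged and background-corrected for water/TFE. Fractions from the CDPro SP37A reference set.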

α-helix structure (CD modeling) ([1]; 100% TFE): 25%
Random coil character (CD modeling) ([1]; 100% water): 54%
α-helix structure (CD modeling) ([1]; 100% water): 3%
β-strand structure (CD modeling) ([1]; 100% water): 21%
Compound: CC[C@H](C)[C@H](NC(=O)[C@H](CCCCN)NC(=O)[C@@H](NC(=O)[C@H](CCC(N)=O)NC(=O)[C@@H](N)CCCNC(=N)N)[C@@H](C)CC)C(=O)N[C@@H](Cc1c[nH]c2ccccc12)C(=O)N[C@@H](Cc1ccccc1)C(=O)N[C@@H](CCC(N)=O)C(=O)N[C@@H](CC(N)=O)C(=O)N[C@@H](CCCNC(=N)N)C(=O)N[C@@H](CCCNC(=N)N)C(=O)N[C@@H](CCSC)C(=O)N[C@@H](CCCCN)C(=O)N[C@@H](Cc1c[nH]c2ccccc12)C(=O)N[C@@H](CCCCN)C(=O)N[C@@H](CCCCN)C(N)=O [penetratin-Fh]
Peptide uptake by cells at 4°C (SK-Mel-2 cells; 4°C, confocal Raman microscopy): did not observe peptide uptake
Concentration dependence of the rate of accumulation in cell nuclei (SK-Mel-2 cells; range 25–300 μM, RT): only weakly dependent on concentration
